Laboratory results: ChEMBL document CHEMBL1136044, “Antitrypanosomal activities and cytotoxicity of 5-nitro-2-furancarbohydrazides” (Bioorg Med Chem Lett, 2002)

How the values were obtained:
Leishmania infantum = test: Evaluated in vitro for antitrypanosomal activity against Leishmania infantum; type: functional; conditions: read-out: ED50 (the source's name)
How it was run: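 Primary mouse peritoneal macrophages, 30,000 per well on culture slides. After 24 h, L. infantum amastigotes from the spleen of an infected donor animal were added at a 10/1 infection ratio with two-fold drug dilutions. Incubation was 7 days at 37 °C in 5% CO2. Wright-stained slides were scored microscopically for % reduction of parasite load or infected macrophages, and ED50 was extrapolated.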

Trypanosoma brucei = test: Evaluated in vitro for antitrypanosomal activity against Trypanosoma brucei; type: functional; conditions: read-out: ED50 (the source's name)
How it was run: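 T. brucei bloodstream forms were grown in HMI-9 medium. 10,000 haemoflagellates per well were exposed to different drug concentrations for 4 days; ED50 was reported.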

[1] = Tested for cytotoxicity towards mouse peritoneal macrophages (MPM); type: functional
How it was run: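 Peritoneal macrophages were harvested 48 h after potato-starch stimulation and seeded at 30,000 per well. After 24 h they were washed and given two-fold drug dilutions (32 down to 1.6) in RPMI + 5% FCS, with final DMSO below 0.5%. Cultures ran 7 days at 37 °C in 5% CO2 alongside untreated controls.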

Trypanosoma cruzi = test: Evaluated in vitro for antitrypanosomal activity against Trypanosoma cruzi; type: functional; conditions: read-out: ED50 (the source's name)
How it was run: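 Mouse peritoneal macrophages were seeded at 30,000 per well. After 24 h, about 100,000 T. cruzi trypomastigotes were added per well with 2-fold drug dilutions, then held 4 days at 37 °C in 5% CO2. After methanol fixation and Giemsa staining, % reduction of total parasite load (free trypomastigotes plus intracellular amastigotes) versus untreated cultures was scored microscopically; ED50 was extrapolated.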

MRC5 = test: Tested for cytotoxicity towards human MRC-5 cells; type: functional
How it was run: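 MRC-5 cells were seeded at 5000 per well and washed after 24 h. Two-fold drug dilutions (32 down to 1.6) were added in RPMI + 5% FCS, with final DMSO below 0.5%. After 7 days at 37 °C in 5% CO2, MTT absorbance at 540 nm was read as % reduction versus untreated controls to give CC50.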

Trypanothione reductase = Trypanothione reductase (Trypanosoma cruzi, UniProt P28593); test: Compound was tested for inhibition of trypanothione reductase from Trypanosoma cruzi
Chain of Trypanothione reductase (P28593 whole entry): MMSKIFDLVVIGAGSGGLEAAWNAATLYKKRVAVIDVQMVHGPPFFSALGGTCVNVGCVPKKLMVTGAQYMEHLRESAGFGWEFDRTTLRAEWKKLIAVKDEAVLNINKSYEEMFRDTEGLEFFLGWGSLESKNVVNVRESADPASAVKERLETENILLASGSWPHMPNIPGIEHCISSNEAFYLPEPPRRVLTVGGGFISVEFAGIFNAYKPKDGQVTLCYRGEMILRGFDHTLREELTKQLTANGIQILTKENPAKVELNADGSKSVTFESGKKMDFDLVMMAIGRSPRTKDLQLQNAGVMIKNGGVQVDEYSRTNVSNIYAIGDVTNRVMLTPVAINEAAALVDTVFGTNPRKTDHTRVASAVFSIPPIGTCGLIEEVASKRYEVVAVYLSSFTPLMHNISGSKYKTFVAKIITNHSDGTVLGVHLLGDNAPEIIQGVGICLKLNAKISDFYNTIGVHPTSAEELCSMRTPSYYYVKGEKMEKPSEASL
How it was run: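 T. cruzi trypanothione reductase assay, with trypanothione disulfide as substrate and 0.02 U TR per assay; IC50 determined over increasing compound concentrations.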

Structure (SMILES) | EC50 (Leishmania infantum) [µM] | EC50 (Trypanosoma brucei) [µM] | CC50 [1] [µM] | EC50 (Trypanosoma cruzi) [µM] | CC50 (MRC5) [µM] | IC50 (Trypanothione reductase) [µM]
O=C(O)c1ccc([N+](=O)[O-])o1 [5-NITRO-2-FUROIC ACID] | > 32 | 5 | 32 | > 32 | > 32 | –
N[C@@H](C(=O)NNC(=O)c1ccc([N+](=O)[O-])o1)c1ccccc1 | > 32 | 2 | 32 | 2 | 14 | –
O=C(NNS(=O)(=O)c1cccc2ccccc12)c1ccc([N+](=O)[O-])o1 | 8 | 1 | 32 | 0.8 | 0.75 | –
Nc1ccc2cc(C(=O)NNC(=O)c3ccc([N+](=O)[O-])o3)ccc2c1 | 8 | 0.64 | 32 | 4 | 0.77 | –
O=C(NNS(=O)(=O)c1ccccc1)c1ccc([N+](=O)[O-])o1 | > 32 | 2 | 32 | 16 | 4 | –
COC(=O)c1ccc([N+](=O)[O-])o1 | > 32 | > 32 | 32 | > 32 | > 32 | –
NNC(=O)c1ccc([N+](=O)[O-])o1 | > 32 | 5 | 32 | 0.5 | 9 | > 50
CC(C)(C)OC(=O)Nc1ccc2cc(C(=O)NNC(=O)c3ccc([N+](=O)[O-])o3)ccc2c1 | 8 | 0.5 | 32 | 1 | 2 | –
O=C(NNC(=O)c1ccc([N+](=O)[O-])o1)c1ccccc1 | > 32 | 32 | 32 | 16 | 17 | –
Nc1nc(N)nc(Nc2ccc([As]3SCC(CO)S3)cc2)n1 (centres undefined) [MELARSOPROL] | – | 0.2 | – | – | – | –
CC(C)(C)OC(=O)NNC(=O)c1ccc([N+](=O)[O-])o1 | > 32 | 2 | 32 | 1 | 12 | > 50
CC(C)(C)OC(=O)N[C@@H](C(=O)NNC(=O)c1ccc([N+](=O)[O-])o1)c1ccccc1 | 8 | 0.25 | 32 | 4 | 6 | –
O=C(Cc1ccc2ccccc2c1)NNC(=O)c1ccc([N+](=O)[O-])o1 | 8 | 0.59 | 32 | 0.4 | 4 | > 25
O=C(NNS(=O)(=O)c1ccc2ccccc2c1)c1ccc([N+](=O)[O-])o1 | > 32 | 28 | 32 | > 32 | 18 | –
O=C(Cc1ccccc1)NNC(=O)c1ccc([N+](=O)[O-])o1 | 8 | 0.3 | 32 | 1 | 2 | –
CC1CS(=O)(=O)CCN1/N=C/c1ccc([N+](=O)[O-])o1 (centres undefined) [NIFURTIMOX] | – | – | – | 0.4 | > 50 | –
O=C(NNC(=O)c1cccc2ccccc12)c1ccc([N+](=O)[O-])o1 | 8 | 0.4 | 32 | 3 | 1 | –
O=C(Cn1ccnc1[N+](=O)[O-])NCc1ccccc1 [BENZNIDAZOLE] | – | – | – | 3.13 | > 50 | –
O=C(NNC(=O)c1ccc([N+](=O)[O-])o1)c1ccc2ccccc2c1 | 8 | 0.13 | 32 | 4 | 2 | –
O=C(NNC(=O)c1ccc([N+](=O)[O-])o1)c1ccc([N+](=O)[O-])o1 | 8 | 3 | 32 | 3 | 4 | > 50
